Only a selection was taken, and hits are over-represented in it overall.
UPR XBP1 act = adaptive UPR (XBP1) activation. CHO-XBP1 luciferase reporter, IRE1-XBP1 UPR activation, luminescence; percent of tunicamycin response, DMSO as zero. activation, % at 20 µM. 330,000 tested, 0.33% active;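 active = versus positive control, 20 µM dose yields 30% or more activation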;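 note: 100% = tunicamycin at 10 µg/mL and 0% = DMSO only wells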
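Material: CHO-XBP1 cells stably carrying IRE1-XBP1-driven luciferase reporter | Medium: F12 with 10% serum | Compound dosing: 20 µM single concentration, DMSO 1% | Incubation: Overnight seeding at 37 °C, 6 h compound treatment at 37 °C | Detection: Steady-Glo luminescence read | Read-out basis: % activation of reporter signal versus tunicamycin and DMSO controls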
NOD2 RIPK2 PPI = blocks binding of human NOD2 to RIPK2; CHO BLA complementation NOD2-RIPK2, CCF4 ratio; inhibition, % at 4.98 µM; 360,000 tested, 0.38% active; AID 624267; in the data active = inhibition above about 21%;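 note: 0% = vehicle only and 100% = reference blocker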
Target sequence (O43353 whole entry, looked up): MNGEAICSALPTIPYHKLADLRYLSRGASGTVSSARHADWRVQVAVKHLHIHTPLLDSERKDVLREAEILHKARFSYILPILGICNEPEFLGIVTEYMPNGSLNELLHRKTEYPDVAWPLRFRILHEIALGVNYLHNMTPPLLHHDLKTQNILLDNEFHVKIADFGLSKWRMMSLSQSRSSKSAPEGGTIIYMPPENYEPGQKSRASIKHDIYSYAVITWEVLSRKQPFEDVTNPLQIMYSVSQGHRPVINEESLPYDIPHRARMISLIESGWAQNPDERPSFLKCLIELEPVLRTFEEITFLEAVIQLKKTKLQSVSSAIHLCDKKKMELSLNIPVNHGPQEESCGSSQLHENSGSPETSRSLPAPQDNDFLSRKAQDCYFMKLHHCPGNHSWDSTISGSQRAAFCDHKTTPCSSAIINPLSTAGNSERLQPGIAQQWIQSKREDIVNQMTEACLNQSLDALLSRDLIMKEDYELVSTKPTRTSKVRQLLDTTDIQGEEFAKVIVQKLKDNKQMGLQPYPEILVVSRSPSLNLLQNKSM
TLR9-MyD88 block = inhibitors of human TLR9-MyD88 binding; Q9NR96+Q99836; CHO BLA complementation TLR9-MyD88, CCF4 FRET ratio; inhibition, % at 4.98 µM; 340,000 tested, 0.21% active; AID 504734;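 active = inhibition above the mean over all tested compounds plus 3 SD, cut at about 21% in these data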;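 note: 0% = DMSO only wells and 100% = clavulanate BLA inhibitor control wells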
UPR CHOP act = apoptotic UPR (CHOP) activation | CHO-CHOP luciferase reporter, luminescence; percent of tunicamycin response over DMSO baseline | activation, % at 10 µM | 330,000 tested, 0.34% active;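 active = at 10 µM dose, activation of 40% or more, normalized to positive control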;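 note: 100% = tunicamycin at 10 µg/mL and 0% = DMSO alone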
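Dosing – one dose, 10 µM in 0.5% DMSO · System – CHO-CHOP cells, stable luciferase reporter of PERK-eIF2a-CHOP signalling · Input – 500 cells/well · Control set – tunicamycin 10 µg/mL final as positive, DMSO-only wells as negative · Timing – 6 h compound treatment, 37 °C · Measure – % activation vs tunicamycin · Technique – luminescence read with Steady-Glo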
TLR4-MyD88 BLA = TLR4-MyD88 interaction inhibition in cells | O00206+Q99836 | HeLa CL3-4 TLR4/MyD88 BLA complementation, FRET ratio | inhibition, % at 8.4 µM | 200,000 tested, 0.18% active; in the data active = inhibition above about 25%;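 note: 0% = vehicle and 100% = reference inhibitor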
CHOP inhibitor = blocks CHOP induction under ER stress. CHO-K1 CHOP-promoter luciferase, tunicamycin-induced, 15-18 h. 220,000 tested, 3.8% active. AID 2732. inhibition, % at 10 µM;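 active = compounds that reduced the stress-induced luciferase reporter signal by more than about 70% of percent inhibition, limit read from the data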;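 note: 0% = tunicamycin plus vehicle and 100% = wells without tunicamycin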
UPR XBP1 confirm = adaptive UPR (XBP1) activation, confirmed; shares compounds with UPR XBP1 act; CHO-XBP1 IRE1-XBP1 luciferase reporter, luminescence; activation, % at 20 µM; 1,000 tested, 63% active;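 active = reporter signal at least 30% of the positive control's activation in two or more of four replicate wells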;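 note: plate controls were DMSO negative control for no effect and tunicamycin 10 µg/mL positive control for full effect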
* marks the source's active call; other numbers are inactive results.

What do the screens show for `CN(C)CCCn1cnc2c(c1=N)C(c1ccccc1)c1ccc3ccccc3c1O2` (configuration not stated)?
UPR XBP1 act: 32*; NOD2 RIPK2 PPI: 11; TLR9-MyD88 block: -2; UPR CHOP act: 19; UPR XBP1 confirm: 127*

What do the screens show for `O=C(Cn1c2ccccc2c(=O)c2cc([N+](=O)[O-])ccc21)Nc1ccccc1Cl`?
UPR XBP1 act: 118*; NOD2 RIPK2 PPI: -6; TLR9-MyD88 block: -10; UPR CHOP act: 29; TLR4-MyD88 BLA: -7; CHOP inhibitor: 36; UPR XBP1 confirm: 80*

Results for O=c1cc2oc3cc(O)c(O)cc3c(-c3ccccc3[N+](=O)[O-])c-2cc1O ?
UPR XBP1 act: 34*; NOD2 RIPK2 PPI: 1; TLR9-MyD88 block: -8; UPR CHOP act: -2; UPR XBP1 confirm: 35*

How did Nc1nc(NCC2CCCO2)nc(Nc2cccc(Cl)c2)c1[N+](=O)[O-] (configuration not stated) do in these assays?
UPR XBP1 act: 36*; NOD2 RIPK2 PPI: -9; TLR9-MyD88 block: 2; UPR CHOP act: 1; CHOP inhibitor: 28; UPR XBP1 confirm: 1

What do the screens show for `C#CCN1C=CC(=O)[C@@H](O)[C@H]1c1ccccc1Br`?
NOD2 RIPK2 PPI: -2; TLR9-MyD88 block: -9

How did Cn1c(-c2ccco2)n[nH]c1=S do in these assays?
UPR XBP1 act: 0; NOD2 RIPK2 PPI: -12; TLR9-MyD88 block: 3; UPR CHOP act: -1; TLR4-MyD88 BLA: 6; CHOP inhibitor: -7

How did OC(CNCC1CCCO1)Cn1c2ccc(Cl)cc2c2cc(Cl)ccc21 (configuration not stated) do in these assays?
UPR XBP1 act: 64*; NOD2 RIPK2 PPI: 8; TLR9-MyD88 block: -8; UPR CHOP act: 11; TLR4-MyD88 BLA: -4; CHOP inhibitor: 94*; UPR XBP1 confirm: 59*

How did Clc1ccc(C2=Nn3c(nnc3-c3cc(-c4ccccc4)n[nH]3)SC2)cc1 do in these assays?
UPR XBP1 act: 66*; NOD2 RIPK2 PPI: -11; TLR9-MyD88 block: -11; UPR CHOP act: 14; TLR4-MyD88 BLA: 10; CHOP inhibitor: -27; UPR XBP1 confirm: 51*

How did Cc1ccc2oc(-c3ccc(NC(=O)c4ccc5c(c4)OCO5)cc3)nc2c1 do in these assays?
UPR XBP1 act: 4; NOD2 RIPK2 PPI: -11; TLR9-MyD88 block: 6; UPR CHOP act: 6; TLR4-MyD88 BLA: 3; CHOP inhibitor: 17

How did CCOC(=O)C1=C(C)N=C2SC(C(=O)OC)=CC(=O)N2C1c1ccc(F)cc1 (configuration not stated) do in these assays?
UPR XBP1 act: 132*; NOD2 RIPK2 PPI: -7; TLR9-MyD88 block: -1; UPR CHOP act: 9; TLR4-MyD88 BLA: 6; CHOP inhibitor: 12; UPR XBP1 confirm: 103*

How did COc1cc(-c2ccc3oc(-c4ccsc4)cc3c2)cc(OC)c1OC do in these assays?
UPR XBP1 act: 61*; NOD2 RIPK2 PPI: 0; TLR9-MyD88 block: 4; UPR CHOP act: 6; UPR XBP1 confirm: 32*

How did O=C(CCNC(=O)c1ccccc1Cl)NCCc1ccc(Cl)cc1 do in these assays?
UPR XBP1 act: -5; NOD2 RIPK2 PPI: 0; TLR9-MyD88 block: -2; UPR CHOP act: 2

How did CCCNC(=O)c1cc(C2CCCN(C(=O)C3CCCCC3)C2)on1 (configuration not stated) do in these assays?
NOD2 RIPK2 PPI: -9

Results for Cc1ccc(NC(=O)C2SC(=Nc3ccccc3)C(C(=O)Nc3ccc(Cl)cc3)=C2N)cc1 (configuration not stated) ?
NOD2 RIPK2 PPI: 2; TLR9-MyD88 block: 11; TLR4-MyD88 BLA: -13; CHOP inhibitor: 28

What do the screens show for `CC1(C)CC(N(Cc2ccc(F)cc2)C(=O)c2ccc(F)cc2)CCO1` (configuration not stated)?
UPR XBP1 act: -1; NOD2 RIPK2 PPI: -1; TLR9-MyD88 block: 3; UPR CHOP act: -2; CHOP inhibitor: 11
